SF1 activator: SF-1 (human) activation; Q13285; activation, % at 10 µM; CHO-K1 Gal4-SF-1 LBD luciferase reporter; % increase over DMSO SF-1-specific signal; AID 522; 65,000 tested, 1.9% active;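 active = activation above the mean activation of all tested compounds plus 3 SD, cut at about 50% in these data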
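Compound – one dose, 10 µM compound, 1% DMSO · Test system – transient Gal4-SF-1 LBD reporter, CHO-K1 · Input – 4,000 cells in each well · Read-out basis – percent activation relative to DMSO median and mock-transfected background · Replicates – single measurement per compound · Technique – steady-glow luciferase luminescence, read after 15 min reagent incubation · Timing – 20 h compound treatment, 37 °C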
RORA act: activators of human nuclear receptor RORA; AID 560; CHO-K1 Gal4-RORA LBD luciferase reporter, luminescence; percent increase over mock-subtracted basal signal; activation, % at 10 µM; 65,000 tested, 1.5% active;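 active = activation above the mean of all tested compounds plus 3 SD, cut at about 49% in these data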
BAP1 block: blocks human BAP1 ubiquitin-AMC hydrolysis. Q92560. recombinant BAP1, Ub-AMC hydrolysis fluorescence kinetic; hits give low values. calls only at 20 µM. 72,000 tested, 0.48% active;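 active = activity remaining at or below 50% of control, provided the compound also passes the data quality filters; inactive = the rest, including low values that fail the filters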
ERa SRC1 inh: ER-alpha (human) coactivator binding inhibition | TR-FRET ER-alpha LBD / SRC-1 peptide, estradiol-bound | inhibition, % at 25.6 µM | AID 629 | P03372 | 86,000 tested, 1.7% active; in the data active = inhibition above about 50%
Target sequence (P03372 whole entry, looked up, the tested form may be a part): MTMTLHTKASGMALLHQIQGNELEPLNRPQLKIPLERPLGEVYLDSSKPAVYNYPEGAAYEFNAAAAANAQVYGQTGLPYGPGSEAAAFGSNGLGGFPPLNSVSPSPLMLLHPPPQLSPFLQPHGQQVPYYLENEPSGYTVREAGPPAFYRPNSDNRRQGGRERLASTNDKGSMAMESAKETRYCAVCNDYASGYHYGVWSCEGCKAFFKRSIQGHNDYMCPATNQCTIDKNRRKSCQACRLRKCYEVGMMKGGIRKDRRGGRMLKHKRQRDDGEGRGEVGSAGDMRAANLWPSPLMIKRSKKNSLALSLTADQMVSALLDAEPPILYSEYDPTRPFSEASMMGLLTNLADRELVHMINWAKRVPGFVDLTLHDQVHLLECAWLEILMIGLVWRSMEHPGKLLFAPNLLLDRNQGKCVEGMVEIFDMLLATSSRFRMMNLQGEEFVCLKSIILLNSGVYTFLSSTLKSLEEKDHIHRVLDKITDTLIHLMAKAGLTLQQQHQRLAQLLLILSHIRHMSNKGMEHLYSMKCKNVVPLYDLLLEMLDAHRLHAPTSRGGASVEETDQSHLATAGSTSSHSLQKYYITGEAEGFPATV
ERa coact pot: ER-alpha (human) coactivator binding potentiation. coactivator binding (% of control), % at 25.6 µM. 86,000 tested, 1.3% active. P03372. TR-FRET ERalpha-LBD/SRC-Cy5 coactivator binding, 2 h; 100 = basal binding, no effect; in the data active = activity above about 200%;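 also: binding measured in presence of low estradiol as agonist stimulus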
ERb SRC1 inh: ER-beta (human) coactivator binding inhibition; Q92731; TR-FRET ER-beta LBD / SRC1-Cy5 peptide binding; receptor agonist-loaded with 1 µM estradiol; inhibition, % at 25.6 µM; 86,000 tested, 1.3% active;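 active = compounds whose percent inhibition of the receptor-coactivator binding signal exceeds about 50% in the single-dose screen, limit read from the data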
A number is an active result; - = inactive; . = no result shown; [ ] = another dose, or the depositor's remark. The list is not random: actives were taken first. Their share in the collection is about 5.1%.

SMILES	SF1 activator	RORA act	BAP1 block	ERa SRC1 inh	ERa coact pot	ERb SRC1 inh
N#Cc1cc2ccccc2nc1SCc1cccnc1	-	-	-	-	306[fluorescence artefact?]	-
Cc1onc(-c2ccccc2)c1-c1nc2ccccc2c(=O)o1	.	.	.	-	-	-
O=C(Nc1nc2ccc(S(=O)(=O)N3CCCCC3)cc2s1)c1cccnc1	.	.	.	-	-	-
COc1ccc(-c2nc3cc(NC(=O)c4ccc5c(c4)OCO5)ccc3o2)cc1	-	-	.	-	412[fluorescence artefact?]	-
O=c1cc(-c2ccco2)oc2c1ccc1ccccc12	.	.	.	51[fluorescence artefact?]	327	52[fluorescence artefact?]
CN(C)c1ccc(C(=O)Nc2nc3ccc(Cl)cc3s2)cc1	.	.	-	.	.	.
CC1=C(C(=O)OCCc2ccccc2)C(c2cccc([N+](=O)[O-])c2)C2=C(CC(c3ccccc3)CC2=O)N1 (configuration not stated)	.	.	-	.	.	.
Nc1c(C(=O)NCCN2CCOCC2)c2nc3ccccc3nc2n1-c1ccc2c(c1)OCO2	-	55	-	63[fluorescence artefact?]	-	-
Cc1cccc(NC(=O)C2CCN(c3nc(C)cc(C)n3)CC2)c1	-	-	-	-	-	55.2[fluorescence artefact?]
O=C(OCC(=O)N1CCN(C(=O)c2ccco2)CC1)c1cc(-c2ccco2)nc2ccccc12	.	.	.	92.1[fluorescence artefact?]	-	89.2
COc1ccccc1NS(=O)(=O)c1ccc(C(=O)OCC(=O)NCc2ccco2)cc1	-	-	-	73[fluorescence artefact?]	-	-
CC(N=Cc1ccc(O)cc1)C12CC3CC(CC(C3)C1)C2 (configuration not stated)	.	.	-	.	.	.
CCOc1ccc2[nH]c(=O)c(=O)[nH]c2c1	-	-	-	52[fluorescence artefact?]	-	54
COc1ccc(NCc2ccc3c(c2)OCO3)cc1Cl	-	-	-	-	-	-
COc1cccc(-c2nnc(Nc3nc4c(F)cccc4s3)o2)c1	51.4	-	.	-	-	-
CCC(c1nnnn1Cc1ccc2c(c1)OCO2)N1CCN(c2ccccc2)CC1 (configuration not stated)	-	-	-	-	-	-
COc1ccc(C(=O)Nc2cc(-c3nn4c(C)nnc4s3)ccc2C)cc1	-	-	-	-	-	-
CC1=C(C(=O)OCC2CCCCC2)C(c2ccccc2OC(C)C)NC(=O)N1 (configuration not stated)	.	.	-	.	.	.
Cc1cccc2[nH]c(-c3ccc(N)cc3)nc12	.	.	-	.	.	.
COc1cc(C2C(C(=O)OCCc3ccccc3)=C(C)NC3=C2C(=O)CCC3)cc(Cl)c1O (configuration not stated)	.	.	-	.	.	.
CCN1C(=O)c2cccc3c(NC(=O)c4ccc(S(=O)(=O)N(C)c5ccccc5)cc4)ccc1c23	.	.	-	.	.	.
O=C1Nc2ccc(S(=O)(=O)NCc3ccco3)c3cccc1c23	-	-	-	-	-	58.1[fluorescence artefact?]
Cc1ccc(NC(=O)CN2C(=O)S/C(=C\c3ccc(-c4cccc(C(=O)O)c4C)o3)C2=O)cc1	.	.	.	-	250[fluorescence artefact?]	-
Cc1cc(C(=O)CSc2nnc(-c3ccc(F)cc3)o2)c(C)n1CC1CCCO1 (configuration not stated)	.	.	.	-	229[fluorescence artefact?]	-
Cc1ncsc1C(=O)Nc1nc2c(s1)CCCC2	66	57	-	-	-	-
SMILES	SF1 activator	RORA act	BAP1 block	ERa SRC1 inh	ERa coact pot	ERb SRC1 inh
Cc1ccc(NC(=O)C(C(C)C)N2C(=O)c3ccccc3C2=O)c(C)c1 (configuration not stated)	.	.	-	.	.	.
CCCCOCC(O)Cn1cnc2ccccc21 (configuration not stated)	.	.	-	.	.	.
N#C/C(C(=O)c1ccccc1)=C1/CCCCCN1	61	-	-	-	-	-
CC1(C)CC(=C2C3C=CC2C2C(=C4CC(C)(C)NC(C)(C)C4)C=CC32)CC(C)(C)N1 (configuration not stated)	.	.	-	.	.	.
COc1ccc(-c2cc(-c3ccc(OC)cc3)[nH]n2)cc1	-	65	-	-	-	-
CCOc1cc(N2CCOCC2)c(OCC)cc1NC(=O)CCS(=O)(=O)c1ccc(Cl)cc1	-	-	-	-	-	-
Cc1cccc(NC(=O)CSc2nnc(-c3ccncc3)n2C)c1	-	-	-	-	-	-
O=C(Nc1cccc2ccccc12)N1CC=C(c2ccccc2)CC1	.	.	.	-	-	-
CCOC(=O)c1c(NC(C)=O)sc2c1CCCCC2	.	.	-	.	.	.
Cc1cc(C)n(-c2ccc(C(=O)Nc3ccc4c(c3)OCO4)cc2)n1	.	.	.	-	-	-
CCCSc1nc2sc3c(c2c(=O)n1-c1ccccc1)CCC3	.	.	-	.	.	.
CN(C)S(=O)(=O)c1ccc2nc(NC(=O)c3cccs3)sc2c1	.	.	.	-	-	-
Cc1ccc(CNC(=O)c2cc3c(=O)n(C)c4ccccc4c3n2C)cc1	.	.	.	-	290.9[fluorescence artefact?]	-
O=C(c1cccc(COc2ccc(Cl)cc2Cl)c1)N1CCN(c2ccccn2)CC1	75.5	-	-	-	-	-
COC(=O)c1ccc(-n2nnnc2SCC(=O)NC(C)(C)C)cc1	.	.	-	.	.	.
CC(=O)Nc1ccc(Nc2ncnc3c2cnn3-c2cccc(C)c2)cc1	-	65.7	-	.	.	.
O=C(CSc1nnnn1-c1ccc2c(c1)OCCO2)OC1CCCCC1	-	-	-	-	212.5	-
COc1cccc(C2CC(c3ccccc3)Nc3ncnn32)c1 (configuration not stated)	-	-	-	-	-	-
Cc1cc(C)n(-c2ccc(C(=O)Nc3nc4ccccc4s3)cc2)n1	-	49.4	-	-	207.6[fluorescence artefact?]	-
CC(C)c1cc(C(=O)Nc2sc3c(c2C#N)CCC3)no1	-	76	-	-	-	-
CN1CCN(/C=N/c2sc3c(c2C#N)CCCCC3)CC1	54.5	-	-	.	.	.
O=C(CSc1n[nH]c(-c2ccco2)n1)Nc1sc2c(c1C(=O)Nc1ccccc1)CCCC2	-	-	.	50.6	-	-
COc1ccc(-n2ncc3c(N4CCC(C)CC4)ncnc32)cc1	-	-	-	-	-	-
O=C(c1ccc(COc2ccccc2Br)o1)N1CCN(c2ccccn2)CC1	.	.	.	-	-	-
O=S(=O)(c1ccccc1)N1CCN(c2nc3ccccc3s2)CC1	.	.	.	-	-	-
SMILES	SF1 activator	RORA act	BAP1 block	ERa SRC1 inh	ERa coact pot	ERb SRC1 inh
Clc1ccc2nc(N3CCN(c4ccccc4)CC3)sc2c1	72	-	-	-	-	-
Cc1cc(C(F)F)n2nc(C(=O)Nc3sc4c(c3C#N)CCC(C)C4)nc2n1 (configuration not stated)	.	.	.	-	-	-
CN(C)c1ccc(C2SCCN2C(=O)c2cc3ccccc3oc2=O)cc1 (configuration not stated)	.	.	-	.	.	.
Cn1cnnc1SCC(=O)Nc1sccc1C#N	-	-	-	-	-	-
Cc1nn(C(=O)c2cccs2)c(N)c1-c1ccccc1	54	57	-	-	-	-
O=C(CN1C(=O)C2C3C=CC(C3)C2C1=O)NCc1ccco1 (configuration not stated)	.	.	.	-	-	-
CCOC(=O)c1c(NC(=O)C2CCCO2)sc(C(=O)OC(C)(C)C)c1C (configuration not stated)	.	.	.	-	-	-
CCn1nnc(NC(=O)CSc2ccc(Cl)cc2)n1	-	-	.	90	-	82
